Measurements reported in ChEMBL document CHEMBL1122366, “Potential antiatherosclerotic agents. 3. Substituted benzoic and non benzoic acid analogues of cetaben” (1983).

What was measured:
[1] = molecular target: T1, Sterol O-acyltransferase 1 (Rattus norvegicus) (UniProt O70536); test: In vitro inhibition of acyl coenzyme A:cholesterol acyltransferase; parameters: concentration or dose not given beside the values; settings: concentration not given here
T1 sequence (whole entry): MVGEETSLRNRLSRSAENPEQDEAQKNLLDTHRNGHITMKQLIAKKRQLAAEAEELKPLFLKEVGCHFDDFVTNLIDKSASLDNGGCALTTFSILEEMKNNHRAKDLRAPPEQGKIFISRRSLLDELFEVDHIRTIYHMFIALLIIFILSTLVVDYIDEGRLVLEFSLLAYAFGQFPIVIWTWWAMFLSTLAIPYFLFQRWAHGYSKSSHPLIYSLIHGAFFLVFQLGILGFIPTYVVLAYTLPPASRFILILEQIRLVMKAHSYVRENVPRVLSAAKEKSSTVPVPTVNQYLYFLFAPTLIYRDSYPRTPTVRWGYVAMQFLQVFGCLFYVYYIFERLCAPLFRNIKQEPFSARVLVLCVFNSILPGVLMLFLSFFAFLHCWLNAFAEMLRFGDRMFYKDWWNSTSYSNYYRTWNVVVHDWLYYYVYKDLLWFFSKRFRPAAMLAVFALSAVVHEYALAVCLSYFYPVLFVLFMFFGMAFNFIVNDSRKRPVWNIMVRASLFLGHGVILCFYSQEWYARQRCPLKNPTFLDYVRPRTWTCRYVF
How it was run: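 Enzyme fatty acyl-CoA:cholesterol acyltransferase (ACAT), assayed in vitro at a single drug concentration of 5.2 μg/mL. The value is the mean percent inhibition of enzyme activity.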

Rattus norvegicus [2] = test: In vivo triglyceride lowering activity when dosed at 0.03 % of the diet; type: functional
How it was run: (§1)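 Normal rats were dosed in the diet. Serum sterol and triglyceride levels were measured and expressed as the mean percent of control values. Significance versus control was reported at p < 0.05, 0.01 and 0.001.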

Rattus norvegicus [3] = test: In vivo sterol lowering activity when dosed as 0.01 % of the diet; type: functional; how it was run: as §1
Rattus norvegicus [4] = test: In vivo sterol lowering activity when dosed as 0.03 % of the diet; type: functional; how it was run: as §1
Rattus norvegicus [5] = test: In vivo sterol lowering activity at dose of 0.10 % of the diet; type: functional; how it was run: as §1
Rattus norvegicus [6] = test: In vivo triglyceride lowering activity when dosed as 0.01 % of the diet; type: functional; how it was run: as §1
Rattus norvegicus [7] = test: In vivo triglyceride lowering activity dosed at 0.10 % of the diet.; type: functional; how it was run: as §1
Rattus norvegicus [8] = test: In vivo triglyceride lowering activity when dosed as 0.025 % of the diet
Rattus norvegicus [9] = test: In vivo triglyceride lowering activity when dosed at 0.05 % of the diet

| Compound | inhibition [1] | serum triglyceride level, percent of control (Rattus norvegicus [2]) | serum sterol level, % of control (Rattus norvegicus [3]) | serum sterol level, percent of control (Rattus norvegicus [4]) | serum sterol level, percent of control (Rattus norvegicus [5]) | serum triglyceride level, percent of control (Rattus norvegicus [6]) | serum triglyceride, percent of control (Rattus norvegicus [7]) | Diet (Rattus norvegicus [8]) | Diet (Rattus norvegicus [9]) |
| --- | --- | --- | --- | --- | --- | --- | --- | --- | --- |
| CCCCCCCCCCCCCCCCNc1ccc(C(=O)OCC(=O)OC)cc1 | < 24% | 72% | 84% | <76% | <71% | 79% | 74% |  |  |
| CCCCCCCCCCCCCCCCNc1ccc(C(C)(C)C(=O)O)cc1 | < 27% | 121% | 93% | 111% | 107% | 109% | 116% |  |  |
| CCCCCCCCCCCCCCCCNc1ccc(C(=O)CS(C)(=O)=O)cc1 | 0% | 112% | 98% | 97% | 100% | 88% | 110% |  |  |
| CCCCCCCCCCCCCCCCNc1cc(C(=O)[O-])cc(C(=O)[O-])c1.[Na+].[Na+] | 0% | 115% | 92% | 99% | 90% | 96% | 103% |  |  |
| CCCCCCCCCCCCCCCCNc1ccc(C(=O)NC(C)=O)cc1 | < 35% | 73% | 93% | <87% | 91% | 86% | 74% |  |  |
| CCCCCCCCCCCCCCCCNc1ccc(C(=O)NS(=O)(=O)c2ccccc2)cc1 | < 22% | <55% | 88% | <84% | <67% | 86% | <36% |  |  |
| CCCCCCCCCCCCCCCCNc1ccc(C(=O)O)cc1C | 1% | 96% | 94% | 92% | <91% | 75% | 101% |  |  |
| CCCCCCCCCCCCCCCCNc1ccc(C(=O)Nc2ccc(C(=O)O)cc2)cc1 | 12% | 121% | 95% | <87% | 100% | 85% | 103% |  |  |
| CCCCCCCCCCCCCCCCNc1ccc(C(=O)OCC(C)O)cc1 (stereo unspecified) | < 19% | <61% | 96% | <82% | <89% | <67% | <59% |  |  |
| CCCCCCCCCCCCCCCCNc1ccc(C(SCC)SCC)cc1 | 0% | 106% | 96% | 101% | 88% | 86% | 77% |  |  |
| CCCCCCCCCCCCCCCCNc1ccc(C(=O)O)c(OC)c1 |  |  | 104% | 105% | 98% | 75% | 77% |  | <66% |
| CCCCCCCCCCCCCCCCNc1ccc(C(=O)NCC(O)CO)cc1 (stereo unspecified) | < 61% | <73% | 99% | 88% | <72% | 114% | <48% |  |  |

More lines, main results first:

| inhibition [1] | Compound | serum triglyceride level, percent of control (Rattus norvegicus [2]) | serum sterol level, % of control (Rattus norvegicus [3]) | serum sterol level, percent of control (Rattus norvegicus [4]) | serum sterol level, percent of control (Rattus norvegicus [5]) | serum triglyceride level, percent of control (Rattus norvegicus [6]) | serum triglyceride, percent of control (Rattus norvegicus [7]) | Diet (Rattus norvegicus [8]) | Diet (Rattus norvegicus [9]) |
| --- | --- | --- | --- | --- | --- | --- | --- | --- | --- |
| 2% | CCCCCCCCCCCCCCCCNc1ccc(C(=O)CC(=O)OCC)cc1 | <53% | 105% | <83% | <85% | 71% | <30% |  |  |
| 0% | CCCCCCCCCCCCCCCCNc1ccc(O)cc1 | 124% | 104% | 99% | 92% | 118% | 104% |  |  |
| 16% | CCCCCCCCCCCCCCCCNc1ccc(C(=O)CCC(=O)O)cc1 | <72% | 116% | 100% | 109% |  | <66% | <82% |  |
| 0% | CCCCCCCCCCCCCCCCNc1ccc(C2OCCO2)cc1 | 82% | <85% | <77% | <71% | 100% | <47% |  |  |
| 15% | CCCCCCCCCCCCCCCCNc1ccc(C(=O)OCC(=O)OCC)cc1 | 76% | <80% | <81% | <66% | 92% | 72% |  |  |
| < 45% | CCCCCCCCCCCCCCCCNc1ccc(C(=O)NCCS(=O)(=O)O)cc1 | 71% | 91% | 90% | <80% | <67% | <56% |  |  |
| 0% | CCCCCCCCCCCCCCCCNc1ccc(C(=O)Oc2ccc(Cl)cc2)cc1 | 85% | 94% | <86% | 91% | 91% | 83% |  |  |
| 14% | CCCCCCCCCCCCCCCCNc1ccc(C(C)=O)cc1 | 88% | 129% | 119% | 98% | 84% | 78% |  |  |
| 3% | CCCCCCCCCCCCCCCCNc1ccc(C(=O)SCC(O)CO)cc1 (stereo unspecified) | 83% | 93% | 92% | <82% | 106% | <64% |  |  |
